Results as given in ChEMBL document CHEMBL3286171 (Eur J Med Chem, 2014).
pIC50: −log10 of the molar value. Calls of active or inactive are those of the source. The rule behind the calls is not given here.

Legend:
[1] = Effective permeability across human intestinal membrane by Ussing chamber technique
[2] = Drug absorption in human intestine
[3] = Permeability in human Caco2 cells; settings: Caco-2
[4] = Apparent permeability in MDCK cells; settings: dog
[5] = Protein binding in plasma (unknown origin)
[6] = target: Acetylcholinesterase (Electrophorus electricus, UniProt O42275); experiment: Inhibition of electric eel AChE using acetylthiocholine iodide as substrate preincubated for 20 mins followed by substrate addition measured after 5 mins by Ellman's method
[7] = Hepatotoxicity in human HepG2 cells assessed as cell viability at 1 uM by MTT assay relative to control; type: toxicity, cell-based; settings: read-out: Activity
[8] = Hepatotoxicity in human HepG2 cells assessed as cell viability at 3 uM by MTT assay relative to control; type: toxicity, cell-based; settings: read-out: Activity
[9] = Hepatotoxicity in human HepG2 cells assessed as cell viability at 10 uM by MTT assay relative to control; type: toxicity, cell-based; settings: read-out: Activity
[10] = Hepatotoxicity in human HepG2 cells assessed as cell viability at 30 uM by MTT assay relative to control; type: toxicity, cell-based; settings: read-out: Activity
[11] = Hepatotoxicity in human HepG2 cells assessed as cell viability at 100 uM by MTT assay relative to control; type: toxicity, cell-based; settings: read-out: Activity
[12] = Hepatotoxicity in human HepG2 cells assessed as cell viability at 300 uM by MTT assay relative to control; type: toxicity, cell-based; settings: read-out: Activity
[13] = Hepatotoxicity in human HepG2 cells assessed as cell viability at 1000 uM by MTT assay relative to control; type: toxicity, cell-based; settings: read-out: Activity
[14] = test system: Mus musculus; experiment: Cognitive enhancing effect in C57BL/6J mouse assessed as reversal of scopolamine-induced long-term memory deficit by measuring increase in latency time during probe session at 1 mg/kg, iv administered 90 mins prior to scopolamine-challenge measured after 24 hrs by passive avoidance test; type: functional, organism-based; design: dose 1 mg/kg
[15] = test system: Mus musculus; experiment: Cognitive enhancing effect in C57BL/6J mouse assessed as reversal of scopolamine-induced long-term memory deficit by measuring latency time during training session at 1 mg/kg, iv administered 90 mins prior to scopolamine-challenge measured after 24 hrs by passive avoidance test; type: functional, organism-based; design: dose 1 mg/kg
[16] = target: Cholinesterase (Equus caballus, UniProt P81908); experiment: Inhibition of equine serum BuChE using butyrylthiocholine iodide as substrate preincubated for 20 mins followed by substrate addition measured after 25 mins by Ellman's method
Summary of the method: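 Ellman-type colorimetric assay in 0.1 M phosphate buffer pH 8.0 with 0.05 U/mL BuChE and 0.35 mM DTNB. Serial inhibitor dilutions pre-incubated with the mix for 20 min, then butyrylthiocholine iodide added (final 0.5 mM). […] At least three experiments in triplicate, mean ± SEM.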

[17] = target: T1, Amine oxidase [flavin-containing] A (Rattus norvegicus, UniProt P21396); experiment: Inhibition of MAO-A in rat liver homogenate using [14C]-5HT as substrate preincubated for 30 mins followed by substrate addition measured after 20 mins by liquid scintillation counting analysis; type: tissue-based
T1 sequence (P21396 whole entry): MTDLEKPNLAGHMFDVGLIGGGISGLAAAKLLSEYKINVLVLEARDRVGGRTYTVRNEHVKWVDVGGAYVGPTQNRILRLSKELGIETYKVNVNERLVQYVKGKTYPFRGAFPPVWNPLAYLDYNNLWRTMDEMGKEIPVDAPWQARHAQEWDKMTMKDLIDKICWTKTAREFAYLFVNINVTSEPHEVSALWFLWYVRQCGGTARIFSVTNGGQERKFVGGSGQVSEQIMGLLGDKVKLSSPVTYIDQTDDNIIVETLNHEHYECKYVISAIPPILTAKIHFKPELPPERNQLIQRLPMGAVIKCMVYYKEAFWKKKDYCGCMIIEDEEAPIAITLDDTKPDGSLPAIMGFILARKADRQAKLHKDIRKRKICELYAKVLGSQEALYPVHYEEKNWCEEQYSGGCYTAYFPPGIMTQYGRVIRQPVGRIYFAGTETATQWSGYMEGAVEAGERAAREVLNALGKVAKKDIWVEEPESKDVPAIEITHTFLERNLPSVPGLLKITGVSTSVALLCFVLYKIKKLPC
Summary of the method: (§1)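 MAO source was rat liver homogenate. Enzyme pre-incubated 30 min with a range of inhibitor concentrations in 50 mM phosphate buffer, pH 7.4. Substrates: MAO A, 100 μM [14C]-5-HT (0.5 mCi/mmol), reaction 20 min; MAO B, 20 μM [14C]-PEA (2.5 mCi/mmol), reaction 4 min. Final volume 225 μl.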

[18] = target: T2, Amine oxidase [flavin-containing] B (Rattus norvegicus, UniProt P19643); experiment: Inhibition of MAO-B in rat liver homogenate using [14C]-phenylethylamine as substrate preincubated for 30 mins followed by substrate addition measured after 4 mins by liquid scintillation counting analysis; type: tissue-based; summary of the method: as §1
T2 sequence (P19643 whole entry): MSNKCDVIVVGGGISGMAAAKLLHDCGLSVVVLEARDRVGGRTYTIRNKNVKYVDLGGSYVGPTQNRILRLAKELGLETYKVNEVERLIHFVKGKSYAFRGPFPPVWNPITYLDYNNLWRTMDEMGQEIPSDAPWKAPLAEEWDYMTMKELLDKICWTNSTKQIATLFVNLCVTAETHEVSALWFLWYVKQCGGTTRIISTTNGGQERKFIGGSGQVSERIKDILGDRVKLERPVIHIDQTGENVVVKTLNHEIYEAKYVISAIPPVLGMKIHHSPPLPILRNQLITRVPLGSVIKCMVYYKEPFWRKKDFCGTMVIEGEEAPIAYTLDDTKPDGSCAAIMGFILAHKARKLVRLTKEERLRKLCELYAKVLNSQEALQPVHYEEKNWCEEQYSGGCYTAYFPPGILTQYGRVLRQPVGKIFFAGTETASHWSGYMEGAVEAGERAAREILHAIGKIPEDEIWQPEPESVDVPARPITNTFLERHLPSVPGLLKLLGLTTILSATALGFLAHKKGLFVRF

[19] = target: Acetylcholinesterase (Electrophorus electricus) (UniProt O42275); experiment: Mixed-type inhibition of electric eel AChE using acetylthiocholine iodide as substrate at 0.5 to 5 uM by Lineweaver-Burk plot analysis
[20] = target: T1, Amine oxidase [flavin-containing] A; experiment: Irreversible inhibition of MAO-A in rat liver homogenate assessed as recovery of enzyme activity at 10 uM preincubated for 30 mins followed by centrifugation and washing with PBS buffer; type: tissue-based
Summary of the method: (§2)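 Enzyme pre-incubated 30 min at 37 °C with inhibitor: 10 μM (MAO A) or 20 μM (MAO B). […] Three cycles of washing in 50 mM phosphate buffer pH 7.4 and centrifugation at 25,000 g, 10 min, 4 °C. Protein measured by Bradford; activity then assayed by the radiometric method. Six independent experiments in triplicate; Kruskal-Wallis analysis.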

[21] = target: T2, Amine oxidase [flavin-containing] B; experiment: Irreversible inhibition of MAO-B in rat liver homogenate assessed as recovery of enzyme activity at 20 uM preincubated for 30 mins followed by centrifugation and washing with PBS buffer; type: tissue-based; summary of the method: as §2
[22] = target: T1, Amine oxidase [flavin-containing] A; experiment: Inhibition of MAO-A in rat liver homogenate; type: tissue-based
Summary of the method: (§3)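 Rat liver homogenate as the MAO source. The enzyme is pre-incubated 30 min with several inhibitor concentrations in 50 mM phosphate buffer, pH 7.4. […] Mean ± SEM of at least three experiments in quadruplicate.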

[23] = target: T2, Amine oxidase [flavin-containing] B; experiment: Inhibition of MAO-B in rat liver homogenate; type: tissue-based; summary of the method: as §3
[24] = target: T1, Amine oxidase [flavin-containing] A; experiment: Inhibition of MAO-A in rat liver homogenate preincubated for 30 mins; type: tissue-based; summary of the method: as §3
[25] = target: T2, Amine oxidase [flavin-containing] B; experiment: Inhibition of MAO-B in rat liver homogenate preincubated for 30 mins; type: tissue-based; summary of the method: as §3
[26] = Metal chelating activity assessed as compound concentration required for copper complex formation after 5 mins by UV-Vis spectrometric analysis; type: physicochemical
Summary of the method: (§4)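 UV-Vis spectra (220-300 nm) recorded in distilled water at room temperature in 1 cm quartz cells. Ligand at 10 μM with increasing CuSO4, Fe2(SO4)3 or ZnSO4. Incubation times: Cu(II) 5 min, Zn(II) 1 h, Fe(III) overnight. Stoichiometry found by Job's method, plotting absorbance at 257 nm against ligand mole fraction.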

[27] = Metal chelating activity assessed as compound concentration required for ferric ion complex formation by UV-Vis spectrometric analysis; type: physicochemical; summary of the method: as §4
[28] = Metal chelating activity assessed as compound concentration required for zinc complex formation after 1 hr by UV-Vis spectrometric analysis; type: physicochemical; summary of the method: as §4
[29] = test system: Mus musculus; experiment: Cognitive enhancing effect in C57BL/6J mouse assessed as reversal of scopolamine-induced long-term memory deficit by measuring increase in latency time during probe session at 35 mg/kg, iv administered 90 mins prior to scopolamine-challenge measured after 24 hrs by passive avoidance test; type: functional, organism-based; design: dose 35 mg/kg
[30] = test system: Mus musculus; experiment: Cognitive enhancing effect in C57BL/6J mouse assessed as reversal of scopolamine-induced long-term memory deficit by measuring latency time during training session at 35 mg/kg, iv administered 90 mins prior to scopolamine-challenge measured after 24 hrs by passive avoidance test; type: functional, organism-based; design: dose 35 mg/kg

Acetylcholinesterase, sequence (O42275 whole entry): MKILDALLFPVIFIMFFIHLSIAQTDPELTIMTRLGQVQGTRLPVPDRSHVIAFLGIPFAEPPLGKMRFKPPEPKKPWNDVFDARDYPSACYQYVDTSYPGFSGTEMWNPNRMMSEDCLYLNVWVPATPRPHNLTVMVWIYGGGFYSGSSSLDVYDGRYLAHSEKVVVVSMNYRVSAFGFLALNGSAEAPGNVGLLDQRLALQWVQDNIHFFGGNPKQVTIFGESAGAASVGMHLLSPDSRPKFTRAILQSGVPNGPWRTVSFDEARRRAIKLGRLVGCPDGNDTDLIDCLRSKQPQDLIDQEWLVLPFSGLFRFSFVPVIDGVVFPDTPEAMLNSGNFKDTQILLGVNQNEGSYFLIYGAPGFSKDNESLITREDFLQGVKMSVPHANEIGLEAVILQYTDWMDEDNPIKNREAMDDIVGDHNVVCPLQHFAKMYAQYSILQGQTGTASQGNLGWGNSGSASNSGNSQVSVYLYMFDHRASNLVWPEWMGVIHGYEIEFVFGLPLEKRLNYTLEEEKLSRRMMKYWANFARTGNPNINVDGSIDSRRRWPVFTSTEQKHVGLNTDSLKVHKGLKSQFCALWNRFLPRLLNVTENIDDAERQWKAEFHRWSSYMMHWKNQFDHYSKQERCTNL
Cholinesterase, sequence (P81908 whole entry): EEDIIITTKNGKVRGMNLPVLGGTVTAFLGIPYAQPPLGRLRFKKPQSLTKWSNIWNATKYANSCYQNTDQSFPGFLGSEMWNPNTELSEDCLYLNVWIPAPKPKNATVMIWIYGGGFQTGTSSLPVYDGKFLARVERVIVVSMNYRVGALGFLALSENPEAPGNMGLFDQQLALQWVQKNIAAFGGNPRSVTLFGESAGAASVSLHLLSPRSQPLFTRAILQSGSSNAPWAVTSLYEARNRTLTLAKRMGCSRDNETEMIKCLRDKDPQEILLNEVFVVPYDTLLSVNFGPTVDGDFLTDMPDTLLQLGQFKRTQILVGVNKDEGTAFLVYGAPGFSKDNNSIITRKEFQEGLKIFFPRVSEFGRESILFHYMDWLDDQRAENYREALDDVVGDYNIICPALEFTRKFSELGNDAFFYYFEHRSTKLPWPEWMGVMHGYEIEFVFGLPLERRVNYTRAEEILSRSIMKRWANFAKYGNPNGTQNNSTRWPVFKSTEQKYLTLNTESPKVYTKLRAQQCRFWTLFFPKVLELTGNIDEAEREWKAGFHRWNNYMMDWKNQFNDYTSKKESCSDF
Acetylcholinesterase (Electrophorus electricus), sequence (O42275 24-633 limits assumed): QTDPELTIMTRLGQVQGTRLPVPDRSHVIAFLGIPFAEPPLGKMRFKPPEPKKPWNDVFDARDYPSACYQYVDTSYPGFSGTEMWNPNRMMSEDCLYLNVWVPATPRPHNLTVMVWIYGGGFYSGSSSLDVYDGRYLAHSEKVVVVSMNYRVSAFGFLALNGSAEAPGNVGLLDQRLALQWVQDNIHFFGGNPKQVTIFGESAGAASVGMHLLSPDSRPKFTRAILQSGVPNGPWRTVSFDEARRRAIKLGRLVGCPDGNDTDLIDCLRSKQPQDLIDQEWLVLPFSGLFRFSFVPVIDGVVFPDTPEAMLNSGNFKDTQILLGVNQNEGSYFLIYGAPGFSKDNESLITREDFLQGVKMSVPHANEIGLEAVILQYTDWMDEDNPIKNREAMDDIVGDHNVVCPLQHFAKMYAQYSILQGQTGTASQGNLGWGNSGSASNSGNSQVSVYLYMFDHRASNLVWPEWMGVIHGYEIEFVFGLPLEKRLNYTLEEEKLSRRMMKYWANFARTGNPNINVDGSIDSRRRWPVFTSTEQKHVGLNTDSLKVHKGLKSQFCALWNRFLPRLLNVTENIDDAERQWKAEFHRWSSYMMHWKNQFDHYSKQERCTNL

SMILES	Papp [1] [×10⁻⁶ cm/s]	Fa [2] [%]	Papp [3] [×10⁻⁶ cm/s]	Papp [4] [×10⁻⁶ cm/s]	fraction unbound [5]	pIC50 [6]	further results
C#CCN(CCCC1CCN(Cc2ccccc2)CC1)Cc1ccc(O)c2ncccc12	624	96.9	5.41	30.2	0.226		
C#CCN(Cc1ccc(O)c2ncccc12)CC1CCN(Cc2ccccc2)CC1	499	96.8	5.23	32.6	0.236		
C#CCN(C)[C@H](C)Cc1ccccc1 [SELEGILINE]						≤ 3.30	
COc1cc2c(cc1OC)C(=O)C(CC1CCN(Cc3ccccc3)CC1)C2 (configuration not stated) [DONEPEZIL]		98			0.154		viability at 1 µM [7]: 98.6%; viability at 3 µM [8]: 97%; viability at 10 µM [9]: 92.4%; viability at 30 µM [10]: 83.5%; viability at 100 µM [11]: 80%; viability at 300 µM [12]: 53.4%; viability at 1000 µM [13]: 40.9%; Activity [14]: Active; Activity [15]: inactive
C#CCN(Cc1ccc(O)c2ncccc12)C1CCN(Cc2ccccc2)CC1	447	96.8	4.57	35.1	0.273	≤ 4.00	pIC50 [16]: ≤ 4.00; pIC50 [17]: ≤ 4.00; pIC50 [18]: ≤ 4.00
C#CCN(C)CCCOc1ccc(Cl)cc1Cl [CLORGILINE]						≤ 3.30	pIC50 [16]: ≤ 3.30
C#CCN(Cc1ccc(O)c2ncccc12)C(C#N)C1CCN(Cc2ccccc2)CC1 (racemic)	336	96.8	4.93	34.8	0.197		
C#CCN(Cc1ccc(O)c2ncccc12)C(C#N)CCC1CCN(Cc2ccccc2)CC1 (racemic)	418	97	5.44	30.6	0.2	5.74	pIC50 [16]: 5.80; inhibition [19]: Active; inhibition (INH) [20]: Active; inhibition (INH) [21]: Active; inhibition (INH) [22]: Dose-dependent effect; inhibition (INH) [23]: Dose-dependent effect; pIC50 [24]: 5.42; pIC50 [25]: 5.08; Activity [26]: 0.65 mole fraction; Activity [27]: 0.5 mole fraction; Activity [28]: 0.65 mole fraction; viability at 1 µM [7]: 98.4%; viability at 3 µM [8]: 94.8%; viability at 10 µM [9]: 94.4%; viability at 30 µM [10]: 92.4%; viability at 100 µM [11]: 85.6%; viability at 300 µM [12]: 71.4%; viability at 1000 µM [13]: 51.5%; Activity [29]: Active; Activity [30]: inactive
C#CCN(C)Cc1ccc(O)c2ncccc12	250	95.9	4.29	42.9	0.31	≤ 4.00	pIC50 [17]: 7.24; pIC50 [18]: 5.82
C#CCN(Cc1ccc(O)c2ncccc12)C(C#N)CC1CCN(Cc2ccccc2)CC1 (racemic)	375	96.9	5.2	32.2	0.216		
C#CCN(CCC1CCN(Cc2ccccc2)CC1)Cc1ccc(O)c2ncccc12	559	96.9	5.44	31.3	0.229		
